Reference: ChEMBL document CHEMBL3797094, “Turmeric Sesquiterpenoids: Expeditious Resolution, Comparative Bioactivity, and a New Bicyclic Turmeronoid” (J Nat Prod, 2016)
Active and inactive are the calls of the source. No cut-off for these calls is given here.

Assays:
Homo sapiens [1] = species: Homo sapiens; assay: Inhibition of TNF alpha-induced NF-kappaB (unknown origin) activation in NIH/3T3-KBF-Luc cells assessed as suppression of IKappaB alpha phosphorylation at 1 to 50 uM preincubated for 15 mins followed by TNF alpha stimulation for 30 mins by western blot analysis; type: cell-based
Procedure, shortened: (§1)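 NIH-3T3-KBF-Luc cells were treated with the compounds for 15 min, then stimulated with TNFα (30 ng/mL) for 30 min. Lysis used Hepes pH 8.0 buffer with 0.5% NP-40 and protease/phosphatase inhibitors (15 min, 4 °C), then 10000g for 10 min. After Bradford assay, 20 μg protein was run on 10% SDS-PAGE and blotted to nitrocellulose. Blocking was 5% milk overnight; phospho-protein detection was by ECL.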

HeLa = assay: Cytotoxicity against human HeLa-STAT3-Luc cells assessed as cell viability at 1 to 50 uM after 12 hrs by YOYO-1 staining based fluorescence assay
[2] = target: Hypoxia-inducible factor 1-alpha (Homo sapiens) (UniProt Q16665); assay: Inhibition of DFX induced HIF-1 alpha (unknown origin) activation in NIH/3T3-EPO-Luc cells at 1 to 50 uM after 6 hrs by luciferase reporter gene assay; type: cell-based
Chain of Hypoxia-inducible factor 1-alpha (Homo sapiens) (Q16665 whole entry, looked up): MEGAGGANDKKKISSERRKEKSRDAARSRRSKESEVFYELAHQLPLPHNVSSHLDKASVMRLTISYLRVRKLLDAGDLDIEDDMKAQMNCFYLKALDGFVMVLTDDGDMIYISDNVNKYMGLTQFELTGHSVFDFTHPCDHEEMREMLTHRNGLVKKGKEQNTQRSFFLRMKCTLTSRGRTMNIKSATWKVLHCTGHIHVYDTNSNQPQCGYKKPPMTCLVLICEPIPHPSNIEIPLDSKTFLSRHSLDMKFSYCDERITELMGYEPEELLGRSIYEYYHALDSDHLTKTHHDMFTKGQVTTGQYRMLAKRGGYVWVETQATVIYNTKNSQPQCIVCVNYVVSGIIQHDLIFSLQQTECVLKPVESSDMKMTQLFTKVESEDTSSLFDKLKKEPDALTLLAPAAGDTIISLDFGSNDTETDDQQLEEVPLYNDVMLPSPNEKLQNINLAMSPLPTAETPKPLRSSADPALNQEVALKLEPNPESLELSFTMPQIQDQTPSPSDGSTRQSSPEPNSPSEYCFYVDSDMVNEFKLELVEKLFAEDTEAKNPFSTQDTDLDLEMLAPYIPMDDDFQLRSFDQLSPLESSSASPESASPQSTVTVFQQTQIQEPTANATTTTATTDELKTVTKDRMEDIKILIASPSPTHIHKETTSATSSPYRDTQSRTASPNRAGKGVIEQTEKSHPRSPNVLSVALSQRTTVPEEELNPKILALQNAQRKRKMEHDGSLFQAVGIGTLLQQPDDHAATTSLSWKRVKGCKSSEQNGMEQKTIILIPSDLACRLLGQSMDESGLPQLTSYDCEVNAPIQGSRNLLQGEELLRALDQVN
Procedure, shortened: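 NIH-3T3-EPO-Luc cells (15 × 10⁴ cells/mL, DMEM with 10% FBS, 37 °C) were preincubated with the compounds at rising concentrations, then given DFX (150 μM) for 6 h. Luciferase was measured in the cleared Tris-phosphate/Triton lysate and expressed as fold induction over basal.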

[3] = Cytotoxicity against mouse NIH/3T3-EPO-Luc cells assessed as cell viability at 1 to 50 uM after 12 hrs by YOYO-1 staining based fluorescence assay; conditions: nih3t3, 12 h
[4] = Cytotoxicity against mouse NIH/3T3-KBF-Luc cells assessed as cell viability at 1 to 50 uM after 12 hrs by YOYO-1 staining based fluorescence assay; conditions: nih3t3, 12 h
Homo sapiens [5] = species: Homo sapiens; assay: Inhibition of TNF alpha-induced NF-kappaB (unknown origin) activation in NIH/3T3-KBF-Luc cells assessed as suppression of p65 phosphorylation at 1 to 50 uM preincubated for 15 mins followed by TNF alpha stimulation for 30 mins by western blot analysis; type: cell-based; procedure, shortened: as §1
[6] = Inhibition of TNF alpha-induced NF-kappaB (unknown origin) activation in NIH/3T3-KBF-Luc cells after 6 hrs by luciferase reporter gene assay; type: cell-based; conditions: Homo sapiens
Procedure, shortened: (§2)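 NIH-3T3-KBF-Luc fibroblasts (15 × 10⁴ cells/mL) were kept at 37 °C and 5% CO2 in DMEM with 10% heat-inactivated FBS. Cells were preincubated with the compounds at rising concentrations, then stimulated with TNFα for 6 h. They were PBS-washed and lysed for 15 min at rt in Tris-phosphate pH 7.8 with 1% Triton X-100. Luciferase was read in the supernatant, with TNFα alone set as 100%.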

[7] = target: T1, Nuclear factor erythroid 2-related factor 2 (Homo sapiens) (UniProt Q16236); assay: Activation of Nrf2 (unknown origin) in HaCaT-ARE-Luc cells at 1 to 50 uM after 6 hrs by luciferase reporter gene assay; type: cell-based
T1 sequence (whole entry): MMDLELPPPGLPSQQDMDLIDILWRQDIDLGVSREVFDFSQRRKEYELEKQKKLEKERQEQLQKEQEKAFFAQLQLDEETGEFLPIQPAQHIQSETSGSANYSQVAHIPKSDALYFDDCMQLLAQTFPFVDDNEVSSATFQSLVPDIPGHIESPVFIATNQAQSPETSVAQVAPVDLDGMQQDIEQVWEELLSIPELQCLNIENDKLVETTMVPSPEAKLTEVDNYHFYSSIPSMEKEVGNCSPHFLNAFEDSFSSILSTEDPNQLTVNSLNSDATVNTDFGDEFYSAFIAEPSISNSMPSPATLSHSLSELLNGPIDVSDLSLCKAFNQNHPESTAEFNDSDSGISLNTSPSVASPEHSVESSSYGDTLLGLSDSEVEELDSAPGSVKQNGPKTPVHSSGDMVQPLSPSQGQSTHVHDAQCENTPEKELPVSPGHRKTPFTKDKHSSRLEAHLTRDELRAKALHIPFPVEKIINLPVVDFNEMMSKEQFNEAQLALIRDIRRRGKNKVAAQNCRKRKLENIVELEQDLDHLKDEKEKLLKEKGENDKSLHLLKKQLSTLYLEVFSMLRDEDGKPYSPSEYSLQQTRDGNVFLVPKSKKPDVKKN
Procedure, shortened: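 HaCaT-ARE-Luc cells (15 × 10⁴ cells/mL, DMEM with 10% FBS, 37 °C, 5% CO2) were exposed to the compounds alone at rising concentrations for 6 h. Cells were PBS-washed and lysed in Tris-phosphate pH 7.8 with Triton X-100. Luciferase activity in the cleared lysate is given as fold induction over basal.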

HaCaT = assay: Cytotoxicity against human HaCaT-ARE-Luc cells assessed as cell viability at 1 to 50 uM after 12 hrs by YOYO-1 staining based fluorescence assay
Homo sapiens [8] = species: Homo sapiens; assay: Activation of NF-kappaB (unknown origin) in NIH/3T3-KBF-Luc cells at 1 to 50 uM coincubated with TNF-alpha after 6 hrs by luciferase reporter gene assay; type: cell-based; procedure, shortened: as §2
[9] = target: Signal transducer and activator of transcription 3 (Homo sapiens) (UniProt P40763); assay: Inhibition of IFN gamma-induced STAT3 (unknown origin) activation in HeLa-STAT3-Luc cells at 1 to 50 uM after 6 hrs by luciferase reporter gene assay; type: cell-based
Chain of Signal transducer and activator of transcription 3 (Homo sapiens) (P40763 whole entry): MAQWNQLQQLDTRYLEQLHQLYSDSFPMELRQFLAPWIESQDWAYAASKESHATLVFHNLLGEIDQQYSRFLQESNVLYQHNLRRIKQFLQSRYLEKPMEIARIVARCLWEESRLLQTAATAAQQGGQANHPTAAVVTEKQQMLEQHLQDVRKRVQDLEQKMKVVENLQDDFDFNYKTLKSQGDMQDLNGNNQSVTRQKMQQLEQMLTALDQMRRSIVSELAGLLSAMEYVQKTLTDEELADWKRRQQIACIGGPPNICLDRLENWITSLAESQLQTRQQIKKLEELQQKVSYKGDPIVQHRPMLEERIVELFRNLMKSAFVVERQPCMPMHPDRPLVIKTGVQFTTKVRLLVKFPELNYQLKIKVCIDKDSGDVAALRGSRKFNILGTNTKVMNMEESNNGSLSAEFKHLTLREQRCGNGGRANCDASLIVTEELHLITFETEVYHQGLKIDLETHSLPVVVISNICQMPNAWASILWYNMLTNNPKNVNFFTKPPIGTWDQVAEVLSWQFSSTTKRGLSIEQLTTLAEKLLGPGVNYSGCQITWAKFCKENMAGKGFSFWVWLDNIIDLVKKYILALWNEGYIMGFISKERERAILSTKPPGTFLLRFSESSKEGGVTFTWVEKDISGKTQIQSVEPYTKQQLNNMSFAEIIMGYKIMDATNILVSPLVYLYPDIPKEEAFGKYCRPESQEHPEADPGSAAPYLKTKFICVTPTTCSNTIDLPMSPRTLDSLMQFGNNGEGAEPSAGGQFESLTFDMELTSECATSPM
Procedure, shortened: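 HeLa-STAT3-Luc reporter cells (15 × 10⁴ cells/mL, DMEM with 10% FBS, 37 °C, 5% CO2) were preincubated with the compounds at rising concentrations, then stimulated with IFNγ for 6 h. Lysate luciferase is expressed as percent inhibition, with IFNγ-induced activity set as 100%.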

inhibition [2] | IC50 [6] [µM] | Activity [7] | Activity [9] | SMILES | inhibition (Homo sapiens [1]) | Activity (HeLa) | Activity [3] | Activity [4] | inhibition (Homo sapiens [5]) | Activity (HaCaT) | Activity (Homo sapiens [8])
inactive | 22.7 | inactive | – | CC(C)=CC(=O)C[C@H](C)c1ccc(C)cc1 | Active | Non-toxic | Non-toxic | Non-toxic | Active | Non-toxic | –
inactive | – | Active | inactive | C=C1C=C[C@H]([C@@H](C)CC(=O)C=C(C)C)CC1 | – | – | – | – | – | – | Active
